According to ChEMBL document CHEMBL1212762, “In vivo activity of ceftobiprole in murine skin infections due to Staphylococcus aureus and Pseudomonas aeruginosa” (Antimicrob Agents Chemother, 2010):

Experiments:
[1] = system: Plasma; test: fAUC (0-infinity) in immunocompromized SKH1 mouse plasma at 12.5 mg/kg, sc; assay type: ADME, organism-based; design: dose 12.5 mg/kg, route subcutaneous; settings: in vivo
How it was run: (§1)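 Female SKH1 hairless mice, immunocompetent or cyclophosphamide-neutropenic, infected s.c. with MRSA OC 8525 or P. aeruginosa OC 4354 on the Cytodex beads (left flank), sterile beads on the right. Single dose 24 h later: s.c. at the nape, or linezolid 50 mg/kg oral. Plasma and skin (DMSO homogenate) sampled over time, HPLC with diode array.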

[2] = system: Pseudomonas aeruginosa; test: Antimicrobial activity against Pseudomonas aeruginosa OC 4354 infected in immunocompromized SKH1 mouse assessed as log change in bacterial colony forming unit at 100 mg/kg/day, sc; assay type: functional; settings: route subcutaneous
How it was run: (§2)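 Female SKH1 hairless mice made neutropenic with ip cyclophosphamide (150 mg/kg 5 days and 100 mg/kg 1 day before infection). 0.2 ml s.c. Cytodex bead (0.1% vol/vol) inoculum in BHI: OC 4351 left flank, OC 4354 right flank. Drug s.c. at 1, 3, 25, 27 h postinfection. Killed at 48 h; skin homogenised in saline, plated on TSA 18 h 37°C; Δlog CFU/g versus inoculum. 5 mice/dose, run twice.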

[3] = Half life in immunocompromized SKH1 mouse plasma at 12.5 mg/kg, sc; assay type: ADME, organism-based; design: dose 12.5 mg/kg, route subcutaneous; how it was run: as §1
[4] = system: Pseudomonas aeruginosa; test: Antimicrobial activity against Pseudomonas aeruginosa OC 4354 infected in immunocompromized SKH1 mouse assessed as lesion volume at 6.2 mg/kg/day, sc measured after 48 hrs postinfection (reference value: 2195 mm3); assay type: functional; settings: route subcutaneous
[5] = Tmax in immunocompromized SKH1 mouse plasma at 12.5 mg/kg, sc; assay type: ADME, organism-based; design: dose 12.5 mg/kg, route subcutaneous; how it was run: as §1
[6] = system: Pseudomonas aeruginosa; test: Antimicrobial activity against Pseudomonas aeruginosa OC 4351 infected in immunocompromized SKH1 mouse assessed as lesion volume at 100 mg/kg/day, sc measured after 48 hrs postinfection (reference value: 2234 mm3); assay type: functional; settings: route subcutaneous
[7] = system: Pseudomonas aeruginosa; test: Antimicrobial activity against Pseudomonas aeruginosa OC 4351 infected in immunocompromized SKH1 mouse assessed as lesion volume at 25 mg/kg/day, sc measured after 48 hrs postinfection (reference value: 2234 mm3); assay type: functional; settings: route subcutaneous
[8] = fT>MIC in Pseudomonas aeruginosa OC 4354 infected sc dosed SKH1 mouse administered in 24 hrs dosing interval; assay type: functional
How it was run: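 Plasma levels came from female hairless SKH1 mice given single s.c. doses at the nape 24 h after flank s.c. infection with Cytodex beads. S. aureus work used immunocompetent mice. P. aeruginosa work used mice made neutropenic with cyclophosphamide i.p., 150 mg/kg at day −5 and 100 mg/kg at day −1. Drug assayed by HPLC with diode-array detection. Noncompartmental analysis.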

[9] = system: Pseudomonas aeruginosa; test: Antimicrobial activity against Pseudomonas aeruginosa OC 4354 infected in immunocompromized SKH1 mouse assessed as log change in bacterial colony forming unit at 6.2 mg/kg/day, sc; assay type: functional; settings: route subcutaneous; how it was run: as §2
[10] = system: Plasma; test: fCmax in immunocompromized SKH1 mouse plasma at 50 mg/kg, sc; assay type: ADME, organism-based; design: dose 50 mg/kg, route subcutaneous; settings: in vivo; how it was run: as §1
[11] = system: Pseudomonas aeruginosa; test: Antimicrobial activity against Pseudomonas aeruginosa OC 4354 infected in immunocompromized SKH1 mouse assessed as lesion volume at 25 mg/kg/day, sc measured after 48 hrs postinfection (reference value: 2195 mm3); assay type: functional; settings: route subcutaneous
[12] = system: Pseudomonas aeruginosa; test: Antimicrobial activity against Pseudomonas aeruginosa OC 4354 infected in immunocompromized SKH1 mouse assessed as lesion volume at 1.6 mg/kg/day, sc measured after 48 hrs postinfection (reference value: 2195 mm3); assay type: functional; settings: route subcutaneous
[13] = system: Pseudomonas aeruginosa; test: Antimicrobial activity against Pseudomonas aeruginosa OC 4354 infected in immunocompromized SKH1 mouse assessed as log change in bacterial colony forming unit at 1.6 mg/kg/day, sc; assay type: functional; settings: route subcutaneous; how it was run: as §2
[14] = system: Pseudomonas aeruginosa; test: Antimicrobial activity against Pseudomonas aeruginosa OC 4354 infected in immunocompromized SKH1 mouse assessed as lesion volume at 100 mg/kg/day, sc measured after 48 hrs postinfection (reference value: 2195 mm3); assay type: functional; settings: route subcutaneous
[15] = system: Pseudomonas aeruginosa; test: Antimicrobial activity against Pseudomonas aeruginosa OC 4354 infected in immunocompromized SKH1 mouse assessed as log change in bacterial colony forming unit at 25 mg/kg/day, sc; assay type: functional; settings: route subcutaneous; how it was run: as §2
[16] = system: Plasma; test: fAUC (0-infinity) in immunocompromized SKH1 mouse plasma at 50 mg/kg, sc; assay type: ADME, organism-based; design: dose 50 mg/kg, route subcutaneous; settings: in vivo; how it was run: as §1
[17] = system: Pseudomonas aeruginosa; test: Antimicrobial activity against Pseudomonas aeruginosa OC 4351 infected in immunocompromized SKH1 mouse assessed as lesion volume at 1.6 mg/kg/day, sc measured after 48 hrs postinfection (reference value: 2234 mm3); assay type: functional; settings: route subcutaneous
[18] = system: Plasma; test: fCmax in immunocompromized SKH1 mouse plasma at 12.5 mg/kg, sc; assay type: ADME, organism-based; design: dose 12.5 mg/kg, route subcutaneous; settings: in vivo; how it was run: as §1
[19] = fT>MIC in Pseudomonas aeruginosa OC 4351 infected sc dosed SKH1 mouse at 50 mg/kg, sc administered twice at 1 and 3 hrs after infection; assay type: functional; settings: route subcutaneous
[20] = system: Pseudomonas aeruginosa; test: Antimicrobial activity against Pseudomonas aeruginosa OC 4351 assessed as inhibition of growth by broth microdilution method; assay type: functional
[21] = Tmax in immunocompromized SKH1 mouse plasma at 50 mg/kg, sc; assay type: ADME, organism-based; design: dose 50 mg/kg, route subcutaneous; how it was run: as §1
[22] = system: Pseudomonas aeruginosa; test: Antimicrobial activity against Pseudomonas aeruginosa OC 4351 infected in immunocompromized SKH1 mouse assessed as log change in bacterial colony forming unit at 1.6 mg/kg/day, sc; assay type: functional; settings: route subcutaneous; how it was run: as §2
[23] = system: Pseudomonas aeruginosa; test: Antimicrobial activity against Pseudomonas aeruginosa OC 4351 infected in immunocompromized SKH1 mouse assessed as lesion volume at 6.2 mg/kg/day, sc measured after 48 hrs postinfection (reference value: 2234 mm3); assay type: functional; settings: route subcutaneous
[24] = system: Pseudomonas aeruginosa; test: Antimicrobial activity against Pseudomonas aeruginosa OC 4351 infected in immunocompromized SKH1 mouse assessed as log change in bacterial colony forming unit at 25 mg/kg/day, sc; assay type: functional; settings: route subcutaneous; how it was run: as §2
[25] = system: Pseudomonas aeruginosa; test: Antimicrobial activity against Pseudomonas aeruginosa OC 4351 infected in immunocompromized SKH1 mouse assessed as log change in bacterial colony forming unit at 100 mg/kg/day, sc; assay type: functional; settings: route subcutaneous; how it was run: as §2
[26] = fT>MIC in Pseudomonas aeruginosa OC 4351 infected sc dosed SKH1 mouse administered in 24 hrs dosing interval; assay type: functional
[27] = Half life in immunocompromized SKH1 mouse plasma at 50 mg/kg, sc; assay type: ADME, organism-based; design: dose 50 mg/kg, route subcutaneous
[28] = system: Pseudomonas aeruginosa; test: Antimicrobial activity against Pseudomonas aeruginosa OC 4351 infected in immunocompromized SKH1 mouse assessed as log change in bacterial colony forming units at 25 mg/kg/day, sc; assay type: functional; settings: route subcutaneous; how it was run: as §2
[29] = fT>MIC in Pseudomonas aeruginosa OC 4354 infected sc dosed SKH1 mouse at 50 mg/kg, sc administered twice at 1 and 3 hrs after infection; assay type: functional; settings: route subcutaneous
[30] = system: Pseudomonas aeruginosa; test: Antimicrobial activity against Pseudomonas aeruginosa OC 4354 assessed as inhibition of growth by broth microdilution method; assay type: functional
[31] = Tmax in immunocompetent SKH1 mouse plasma at 50 mg/kg, sc; assay type: ADME, organism-based; design: dose 50 mg/kg, route subcutaneous; how it was run: as §1
[32] = system: Plasma; test: fCmax in immunocompetent SKH1 mouse plasma at 50 mg/kg, sc; assay type: ADME, organism-based; design: dose 50 mg/kg, route subcutaneous; settings: in vivo; how it was run: as §1
[33] = Half life in immunocompetent SKH1 mouse plasma at 50 mg/kg, sc; assay type: ADME, organism-based; design: dose 50 mg/kg, route subcutaneous
[34] = Protein binding in mouse plasma; assay type: ADME, cell-free; settings: read-out: PPB (converted)
[35] = system: Staphylococcus aureus; test: Antimicrobial activity against methicillin-susceptible Staphylococcus aureus Smith OC 4172 infected immunocompetent SKH1 mouse assessed as lesion volume at 1.6 mg/kg/day, sc measured after 48 hrs postinfection (reference value: 1181 mm3); settings: route subcutaneous
[36] = system: Staphylococcus aureus; test: Antimicrobial activity against methicillin-susceptible Staphylococcus aureus Smith OC 4172 infected immunocompetent SKH1 mouse assessed as lesion volume at 100 mg/kg/day, sc measured after 48 hrs postinfection (reference value: 1181 mm3); settings: route subcutaneous
[37] = system: Staphylococcus aureus; test: Antimicrobial activity against methicillin-resistant Staphylococcus aureus OC 8525 infected immunocompetent SKH1 mouse assessed as lesion volume at 100 mg/kg/day, sc measured after 48 hrs postinfection (reference value: 1535 mm3); settings: route subcutaneous
[38] = system: Staphylococcus aureus; test: Antimicrobial activity against methicillin-susceptible Staphylococcus aureus Smith OC 4172 infected immunocompetent SKH1 mouse assessed as lesion volume at 6.2 mg/kg/day, sc measured after 48 hrs postinfection (reference value: 1181 mm3); settings: route subcutaneous
[39] = system: Staphylococcus aureus; test: Antimicrobial activity against methicillin-resistant Staphylococcus aureus OC 8525 infected immunocompetent SKH1 mouse assessed as lesion volume at 1.6 mg/kg/day, sc measured after 48 hrs postinfection (reference value: 1535 mm3); settings: route subcutaneous
[40] = Ratio of fAUC to MIC in Staphylococcus aureus OC 4172 infected sc dosed SKH1 mouse; assay type: functional
How it was run: (§3)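 Free-drug plasma AUC, converted from μg·min/ml to μg·h/ml, divided by the MIC of the infecting S. aureus strain.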

[41] = Ratio of fAUC to MIC in Staphylococcus aureus OC 8525 infected sc dosed SKH1 mouse; assay type: functional; how it was run: as §3
[42] = system: Staphylococcus aureus; test: Antimicrobial activity against methicillin-resistant Staphylococcus aureus OC 8525 infected immunocompetent SKH1 mouse assessed as lesion volume at 6.2 mg/kg/day, sc measured after 48 hrs postinfection (reference value: 1535 mm3); settings: route subcutaneous
[43] = system: Staphylococcus aureus; test: Antimicrobial activity against methicillin-susceptible Staphylococcus aureus Smith OC 4172 infected immunocompetent SKH1 mouse assessed as lesion volume at 25 mg/kg/day, sc measured after 48 hrs postinfection (reference value: 1181 mm3); settings: route subcutaneous
[44] = system: Plasma; test: fAUC (0-infinity) in immunocompetent SKH1 mouse plasma at 50 mg/kg, sc; assay type: ADME, organism-based; design: dose 50 mg/kg, route subcutaneous; settings: in vivo; how it was run: as §1
[45] = system: Staphylococcus aureus; test: Antimicrobial activity against methicillin-resistant Staphylococcus aureus OC 8525 infected immunocompetent SKH1 mouse assessed as lesion volume at 25 mg/kg/day, sc measured after 48 hrs postinfection (reference value: 1535 mm3); settings: route subcutaneous

SMILES: C[C@@H](O)[C@H]1C(=O)N2C(C(=O)O)=C(S[C@@H]3CN[C@H](C(=O)N(C)C)C3)[C@H](C)[C@H]12 [MEROPENEM]
- fAUC [1]: 268 µg·min/mL
- deltalog10CFU [2]: -1.1
- half-life [3]: 13.6 min
- Activity [4]: 1030 mm3
- Tmax [5]: 7.5 min
- Activity [6]: 602 mm3
- Activity [7]: 862 mm3
- fT>MIC [8]: 8%
- deltalog10CFU [9]: 0.5
- fCmax [10]: 72 µg/mL
- Activity [11]: 926 mm3
- Activity [12]: 1316 mm3
- deltalog10CFU [13]: 0.7
- Activity [14]: 810 mm3
- deltalog10CFU [15]: -1.1
- fAUC [16]: 1837 µg·min/mL
- Activity [17]: 1190 mm3
- fCmax [18]: 11 µg/mL
- fT>MIC [19]: 2 h
- MIC [20]: 0.12 µg/mL
- Tmax [21]: 7.5 min
- deltalog10CFU [22]: 0.2
- Activity [23]: 992 mm3
- deltalog10CFU [24]: 0.2
- deltalog10CFU [25]: -1
- fT>MIC [26]: 8.5%
- half-life [27]: 8.6 min
- deltalog10CFU [28]: -0.9
- fT>MIC [29]: 1.9 h
- MIC [30]: 0.5 µg/mL

SMILES: CN[C@H](CC(C)C)C(=O)N[C@H]1C(=O)N[C@@H](CC(N)=O)C(=O)N[C@H]2C(=O)N[C@H]3C(=O)N[C@H](C(=O)N[C@H](C(=O)O)c4cc(O)cc(O)c4-c4cc3ccc4O)[C@H](O)c3ccc(c(Cl)c3)Oc3cc2cc(c3O[C@@H]2O[C@H](CO)[C@@H](O)[C@H](O)[C@H]2O[C@H]2C[C@](C)(N)[C@H](O)[C@H](C)O2)Oc2ccc(cc2Cl)[C@H]1O [VANCOMYCIN]
- Tmax [31]: 10 min
- fCmax [32]: 40 µg/mL
- half-life [33]: 22 min
- fraction unbound [34]: 0.75
- Activity [35]: 1386 mm3
- Activity [36]: 437 mm3
- Activity [37]: 606 mm3
- Activity [38]: 1211 mm3
- Activity [39]: 1637 mm3
- fAUC/MIC [40]: 2070
- fAUC/MIC [41]: 2070
- Activity [42]: 1392 mm3
- Activity [43]: 916 mm3
- fAUC [44]: 2070 µg·min/mL
- Activity [45]: 927 mm3
